{"source": "paper PMC4824313", "about": "(Bioorganic & medicinal chemistry letters, 2016)", "key": {"rat mGlu1": {"target": "rat mGlu1 (Rattus norvegicus, UniProt P23385)", "sequence (P23385 19-1199)": "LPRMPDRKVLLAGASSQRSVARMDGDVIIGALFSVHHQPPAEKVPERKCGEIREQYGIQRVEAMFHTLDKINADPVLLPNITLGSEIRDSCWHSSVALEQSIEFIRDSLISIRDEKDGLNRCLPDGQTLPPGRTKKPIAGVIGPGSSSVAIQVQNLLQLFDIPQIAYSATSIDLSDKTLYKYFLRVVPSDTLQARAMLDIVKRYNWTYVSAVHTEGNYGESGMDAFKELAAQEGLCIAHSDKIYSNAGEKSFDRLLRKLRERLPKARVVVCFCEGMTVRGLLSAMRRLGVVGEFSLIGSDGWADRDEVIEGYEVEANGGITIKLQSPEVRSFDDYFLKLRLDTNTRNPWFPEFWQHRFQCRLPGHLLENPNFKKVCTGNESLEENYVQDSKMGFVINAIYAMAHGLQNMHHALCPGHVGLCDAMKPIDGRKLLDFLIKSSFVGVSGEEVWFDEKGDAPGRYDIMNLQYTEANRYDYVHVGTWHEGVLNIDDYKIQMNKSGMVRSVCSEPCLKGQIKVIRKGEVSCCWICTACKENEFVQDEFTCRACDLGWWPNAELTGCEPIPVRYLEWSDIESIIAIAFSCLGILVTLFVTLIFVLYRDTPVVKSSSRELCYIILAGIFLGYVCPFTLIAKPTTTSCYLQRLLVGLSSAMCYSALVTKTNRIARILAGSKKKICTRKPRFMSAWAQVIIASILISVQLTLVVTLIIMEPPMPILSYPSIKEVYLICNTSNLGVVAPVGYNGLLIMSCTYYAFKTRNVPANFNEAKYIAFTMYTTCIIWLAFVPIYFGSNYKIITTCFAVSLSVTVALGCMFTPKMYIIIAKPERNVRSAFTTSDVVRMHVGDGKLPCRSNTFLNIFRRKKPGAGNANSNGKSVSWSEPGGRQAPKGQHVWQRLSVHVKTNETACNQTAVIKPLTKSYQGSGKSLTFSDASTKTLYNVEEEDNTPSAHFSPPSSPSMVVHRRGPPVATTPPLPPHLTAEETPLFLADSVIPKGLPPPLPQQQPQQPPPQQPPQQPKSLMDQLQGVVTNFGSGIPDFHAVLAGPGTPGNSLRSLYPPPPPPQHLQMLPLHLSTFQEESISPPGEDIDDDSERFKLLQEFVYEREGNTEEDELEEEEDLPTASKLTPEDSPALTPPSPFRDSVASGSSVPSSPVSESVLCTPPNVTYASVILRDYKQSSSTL", "assay": "rat mGlu1 calcium mobilization assay", "format": "cell-based", "conditions": "for mGlu1 pIC50 (± SEM): Calcium mobilization assay, rat mGlu1, NAM; for mGlu1 NAM activity (in words): top concentration tested 30 μM"}, "rat mGlu5": {"target": "rat mGlu5 (Rattus norvegicus, UniProt P31424)", "sequence (P31424 21-1203)": "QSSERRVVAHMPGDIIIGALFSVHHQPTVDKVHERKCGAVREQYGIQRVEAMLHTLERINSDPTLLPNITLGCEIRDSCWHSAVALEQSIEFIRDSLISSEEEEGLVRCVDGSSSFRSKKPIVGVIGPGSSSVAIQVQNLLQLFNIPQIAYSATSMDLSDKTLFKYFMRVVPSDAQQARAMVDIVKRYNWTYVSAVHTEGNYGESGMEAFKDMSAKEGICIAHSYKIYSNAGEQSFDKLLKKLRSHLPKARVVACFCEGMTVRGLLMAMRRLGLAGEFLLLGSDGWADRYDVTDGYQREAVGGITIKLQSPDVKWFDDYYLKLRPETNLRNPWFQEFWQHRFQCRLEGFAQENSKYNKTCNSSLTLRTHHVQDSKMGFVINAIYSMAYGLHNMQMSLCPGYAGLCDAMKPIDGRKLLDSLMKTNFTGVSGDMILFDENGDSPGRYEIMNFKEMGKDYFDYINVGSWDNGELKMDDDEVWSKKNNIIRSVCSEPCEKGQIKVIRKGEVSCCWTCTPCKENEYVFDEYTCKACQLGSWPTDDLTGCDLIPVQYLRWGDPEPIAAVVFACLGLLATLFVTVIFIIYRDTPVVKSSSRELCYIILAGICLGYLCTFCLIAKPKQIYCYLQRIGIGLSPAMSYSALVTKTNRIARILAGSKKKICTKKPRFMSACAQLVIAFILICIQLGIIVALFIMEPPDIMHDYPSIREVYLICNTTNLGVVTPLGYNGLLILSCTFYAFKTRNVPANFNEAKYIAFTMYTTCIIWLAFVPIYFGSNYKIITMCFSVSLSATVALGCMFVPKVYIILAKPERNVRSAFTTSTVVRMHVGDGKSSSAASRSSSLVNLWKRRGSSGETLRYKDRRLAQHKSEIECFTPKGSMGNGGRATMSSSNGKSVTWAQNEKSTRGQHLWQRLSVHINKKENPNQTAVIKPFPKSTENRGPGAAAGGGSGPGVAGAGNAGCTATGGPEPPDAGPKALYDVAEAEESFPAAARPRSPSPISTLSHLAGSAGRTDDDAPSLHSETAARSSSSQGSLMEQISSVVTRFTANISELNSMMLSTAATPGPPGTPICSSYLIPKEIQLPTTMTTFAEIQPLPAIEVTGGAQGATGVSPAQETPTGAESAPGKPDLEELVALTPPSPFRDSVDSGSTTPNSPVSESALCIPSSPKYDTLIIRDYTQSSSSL", "assay": "rat mGlu5 calcium mobilization assay", "format": "cell-based"}, "Rat IV PK": {"assay": "Rat IV PK", "format": "in vivo, male Sprague-Dawley rats", "conditions": "male, Sprague-Dawley, plasma, 0.2 mg/kg", "how_it_was_run": "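Male Sprague-Dawley rats were dosed IV with 2 animals per time point. The plasma concentration–time profile gave half-life, plasma clearance and steady-state volume of distribution.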"}, "369 kinases": {"tested_on": "369 kinases", "assay": "kinase panel of 369 kinases", "format": "biochemical", "conditions": "10 μM"}, "[1]": {"tested_on": "remaining six members of the mGlu family", "assay": "mGlu selectivity fold-shift experiments on orthosteric agonist CRC", "format": "cell-based"}, "[2]": {"assay": "Mouse IP PK time course study", "format": "in vivo, male CD-1 mice", "conditions": "mice; IP 30 mg/kg", "how_it_was_run": "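Tissue distribution was run in parallel under the same conditions, with brain and plasma taken at 30 min to give Kp and Kp,uu. Unbound brain concentration was estimated from these exposures combined with fraction unbound from equilibrium dialysis.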"}, "[3]": {"tested_on": "68 clinically relevant targets", "assay": "radioligand binding assay panel of 68 clinically relevant targets", "conditions": "10 μM; significant = greater than or equal to 50% inhibition of binding", "how_it_was_run": "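Test compound was screened at a single 10 μM concentration for displacement of radioligand binding at each panel target. Inhibition of binding of at least 50% was counted as a significant response.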"}, "[4]": {"assay": "Rat IP PK time course study", "format": "in vivo, male Sprague-Dawley rats", "conditions": "rats; IP 10 mg/kg", "how_it_was_run": "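Male Sprague-Dawley rats received a single 10 mg/kg IP dose, with 2 animals per time point. Plasma was followed over time for Tmax, Cmax and AUC. Brain and plasma were taken at 15 min to give Kp and Kp,uu. Unbound brain concentration was estimated from these exposures combined with fraction unbound from equilibrium dialysis.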"}}}
{"smiles": "C[C@H](Nc1ncnc2c1nn1ccccc21)C1CC1", "note": "[Compound 12]", "values": [{"measurement": "mGlu1 pIC50 (± SEM)", "setting": "rat mGlu1", "value": "< 4.5"}]}
{"smiles": "CC(C)(C)CCNc1ncnc2c1nn1ccccc21", "note": "[Compound 18]", "values": [{"measurement": "mGlu5 NAM potency relative to mGlu1 NAM activity", "setting": "rat mGlu5; rat mGlu5 vs rat mGlu1", "value": "approximately ten-fold less"}]}
{"smiles": "CCC(C)(C)Nc1ncnc2c1nn1ccccc21", "note": "[Compound 19]", "values": [{"measurement": "mGlu1 NAM activity (in words)", "setting": "rat mGlu1", "value": "only a weak mGlu1 NAM, inhibiting the glutamate response only at the top concentration tested"}]}
{"smiles": "CC1(C)CCC(Nc2ncnc3c2nn2ccccc32)CC1", "note": "[Compound 29, N-(4,4-dimethylcyclohexyl)pyrido[1′,2′:1,5]pyrazolo[4,3-d]pyrimidin-4-amine]", "values": [{"measurement": "Vd", "setting": "Rat IV PK", "value": 3.1, "unit": "L/kg"}, {"measurement": "number of kinases of 369 inhibited more than 50%", "setting": "369 kinases", "value": "eight"}, {"measurement": "effect on the orthosteric agonist concentration-response curve (fold-shift)", "setting": "[1]; 10 μM, remaining six mGlus", "value": "no significant effects were observed"}, {"measurement": "selectivity for the group I mGlu receptors", "setting": "[1]; versus remaining six mGlus", "value": "> 75", "unit": "fold"}, {"measurement": "estimated unbound brain concentration", "setting": "[2]", "value": "approximately 100 nM"}, {"measurement": "number of the 68 targets with no significant responses", "setting": "[3]", "value": 62}, {"measurement": "mGlu5 pIC50 (± SEM)", "setting": "rat mGlu5; Calcium mobilization assay, rat mGlu5, NAM", "value": "6.89 ± 0.29"}, {"measurement": "estimated unbound brain concentration", "setting": "[4]", "value": "approximately 100 nM"}]}
{"smiles": "C[C@H]1CC[C@H](Nc2nc(N)nc3c2nn2ccccc32)CC1", "note": "[Compound 41]", "values": [{"measurement": "mGlu1 NAM activity (in words)", "setting": "rat mGlu1", "value": "weak mGlu1 NAM activity"}]}
{"smiles": "CNc1nc(N[C@H]2CC[C@H](C)CC2)c2nn3ccccc3c2n1", "note": "[Compound 42]", "values": [{"measurement": "mGlu1 pIC50 (± SEM)", "setting": "rat mGlu1", "value": "< 4.5"}]}
{"smiles": "CN(C)c1nc(N[C@H]2CC[C@H](C)CC2)c2nn3ccccc3c2n1", "note": "[Compound 43]", "values": [{"measurement": "mGlu1 pIC50 (± SEM)", "setting": "rat mGlu1", "value": "< 4.5"}]}
{"smiles": "CC(C)Nc1nc(N[C@H]2CC[C@H](C)CC2)c2nn3ccccc3c2n1", "note": "[Compound 44]", "values": [{"measurement": "mGlu1 pIC50 (± SEM)", "setting": "rat mGlu1", "value": "< 4.5"}]}
